Experimental data from ChEMBL document CHEMBL1134591, “N-Aryl sulfonyl homocysteine hydroxamate inhibitors of matrix metalloproteinases: further probing of the S(1), S(1)', and S(2)' pockets” (J Med Chem, 2001).

Legend:
Stromelysin-1 = Stromelysin-1 (Homo sapiens, UniProt P08254); experiment: In vitro inhibitory activity against matrix metalloprotease-3
How it was run: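 MMP-3 activated with APMA (4-aminophenylmercuric acetate); cleavage of quenched fluorogenic substrate (7-methoxycoumarin-4-yl)-Arg-Pro-Lys-Pro-Tyr-Ala-Nva-Trp-Met-Lys(Dnp)-NH₂ at the Ala–Nva bond monitored; IC50 (nM) derived.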

[1] = target: Matrix metalloproteinase-9 (Homo sapiens, UniProt P14780); experiment: In vitro inhibition of human matrix metalloprotease-9
Sequence of Matrix metalloproteinase-9 (P14780 whole entry): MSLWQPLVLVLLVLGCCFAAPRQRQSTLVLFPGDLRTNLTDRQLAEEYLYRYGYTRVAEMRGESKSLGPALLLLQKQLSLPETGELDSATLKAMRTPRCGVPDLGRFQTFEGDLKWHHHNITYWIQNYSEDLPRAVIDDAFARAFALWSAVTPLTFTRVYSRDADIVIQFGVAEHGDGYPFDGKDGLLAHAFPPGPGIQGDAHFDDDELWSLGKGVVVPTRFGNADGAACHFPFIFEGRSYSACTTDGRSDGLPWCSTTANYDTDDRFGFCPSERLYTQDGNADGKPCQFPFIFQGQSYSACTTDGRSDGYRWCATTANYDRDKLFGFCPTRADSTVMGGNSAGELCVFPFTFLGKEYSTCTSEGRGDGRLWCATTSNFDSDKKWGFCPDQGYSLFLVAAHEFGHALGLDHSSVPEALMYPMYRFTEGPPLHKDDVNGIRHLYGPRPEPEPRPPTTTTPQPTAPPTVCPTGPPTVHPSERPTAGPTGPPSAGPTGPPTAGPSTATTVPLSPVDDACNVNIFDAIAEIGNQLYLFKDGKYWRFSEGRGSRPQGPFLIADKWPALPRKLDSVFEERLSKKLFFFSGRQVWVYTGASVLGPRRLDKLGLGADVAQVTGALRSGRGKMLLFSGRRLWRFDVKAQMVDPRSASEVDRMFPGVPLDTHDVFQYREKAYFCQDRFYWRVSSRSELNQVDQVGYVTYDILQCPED
How it was run: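 APMA-activated enzyme, fluorogenic quenched peptide substrate Dnp-Pro-Cha-Gly-Cys(Me)-His-Ala-Lys(Nma)-NH₂, cleaved between Gly and Cys; inhibition read as substrate cleavage, reported as IC50 (nM).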

Interstitial collagenase = target: T1, Interstitial collagenase (Homo sapiens, UniProt P03956); experiment: In vitro inhibition of human matrix metalloprotease-1
T1 sequence (P03956 whole entry): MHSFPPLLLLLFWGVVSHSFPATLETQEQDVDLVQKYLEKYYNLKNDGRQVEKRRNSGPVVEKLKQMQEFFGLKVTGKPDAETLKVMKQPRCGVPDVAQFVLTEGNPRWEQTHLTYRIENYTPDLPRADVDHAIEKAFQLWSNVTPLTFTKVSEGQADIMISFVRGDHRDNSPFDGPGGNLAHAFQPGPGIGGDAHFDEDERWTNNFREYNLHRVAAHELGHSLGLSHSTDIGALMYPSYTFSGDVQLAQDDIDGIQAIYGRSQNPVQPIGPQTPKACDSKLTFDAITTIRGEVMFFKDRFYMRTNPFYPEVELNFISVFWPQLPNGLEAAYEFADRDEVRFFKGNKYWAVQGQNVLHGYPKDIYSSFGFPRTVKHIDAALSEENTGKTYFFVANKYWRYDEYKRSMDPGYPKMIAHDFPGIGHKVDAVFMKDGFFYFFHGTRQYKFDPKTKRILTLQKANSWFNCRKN

[2] = target: 72 kDa type IV collagenase (Homo sapiens, UniProt P08253); experiment: In vitro inhibition of human matrix metalloprotease-2
Sequence of 72 kDa type IV collagenase (P08253 whole entry): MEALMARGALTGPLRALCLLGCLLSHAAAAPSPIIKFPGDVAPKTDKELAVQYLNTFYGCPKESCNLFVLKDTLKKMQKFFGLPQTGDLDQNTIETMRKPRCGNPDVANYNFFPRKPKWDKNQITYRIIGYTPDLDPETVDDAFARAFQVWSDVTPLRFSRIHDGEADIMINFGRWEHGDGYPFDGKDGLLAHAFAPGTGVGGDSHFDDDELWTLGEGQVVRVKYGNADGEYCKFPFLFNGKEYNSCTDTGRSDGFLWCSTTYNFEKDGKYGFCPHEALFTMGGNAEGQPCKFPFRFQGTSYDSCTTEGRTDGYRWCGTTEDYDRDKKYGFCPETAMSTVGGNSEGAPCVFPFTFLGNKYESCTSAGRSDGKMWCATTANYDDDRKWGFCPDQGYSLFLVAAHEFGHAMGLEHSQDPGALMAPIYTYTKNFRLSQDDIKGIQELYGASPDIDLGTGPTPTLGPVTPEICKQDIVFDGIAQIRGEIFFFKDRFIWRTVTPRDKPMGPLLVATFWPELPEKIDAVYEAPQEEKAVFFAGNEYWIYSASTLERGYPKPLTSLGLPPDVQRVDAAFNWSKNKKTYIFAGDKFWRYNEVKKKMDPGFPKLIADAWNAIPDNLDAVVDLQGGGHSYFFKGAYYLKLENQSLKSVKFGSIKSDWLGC

Collagenase 3 = Collagenase 3 (Homo sapiens, UniProt P45452); experiment: In vitro inhibition of human matrix metalloprotease-13

Sequence of Stromelysin-1 (P08254 whole entry): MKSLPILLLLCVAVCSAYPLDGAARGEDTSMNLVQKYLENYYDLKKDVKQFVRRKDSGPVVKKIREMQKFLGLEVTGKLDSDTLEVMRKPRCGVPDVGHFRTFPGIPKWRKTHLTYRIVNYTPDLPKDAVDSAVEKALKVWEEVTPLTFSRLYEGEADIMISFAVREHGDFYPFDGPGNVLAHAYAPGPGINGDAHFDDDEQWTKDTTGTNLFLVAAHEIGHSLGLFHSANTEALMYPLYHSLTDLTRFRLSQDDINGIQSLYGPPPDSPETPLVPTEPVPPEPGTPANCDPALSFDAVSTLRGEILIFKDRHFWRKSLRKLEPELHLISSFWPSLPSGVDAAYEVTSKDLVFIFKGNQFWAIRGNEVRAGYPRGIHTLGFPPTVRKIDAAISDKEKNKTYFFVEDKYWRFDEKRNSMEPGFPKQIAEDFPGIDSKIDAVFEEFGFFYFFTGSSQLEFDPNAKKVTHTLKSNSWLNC

| IC50 (Stromelysin-1) | IC50 [1] | IC50 (Interstitial collagenase) | IC50 [2] | IC50 (Collagenase 3) | SMILES |
| --- | --- | --- | --- | --- | --- |
| 0.9 nM | 0.2 nM | 19 nM | 0.7 nM | 0.7 nM | COc1ccc(CNC(=O)CN(C(CCSCc2ccccc2)C(=O)NO)S(=O)(=O)c2ccc(OC)cc2)cc1 (centres undefined) |
| 1.6 nM | 0.2 nM | 16 nM | 1 nM | 0.8 nM | COc1ccc(S(=O)(=O)N(CC(=O)NC2CCCCC2)C(CCSCc2ccccc2)C(=O)NO)cc1 (centres undefined) |
| 0.7 nM | < 0.1 nM | 104 nM | 0.7 nM | 12 nM | COc1ccc(S(=O)(=O)N(CC(C)C)C(CCSCc2ccccc2)C(=O)NO)cc1 (centres undefined) |
| 29 nM | 8 nM | – | – | – | COc1ccc(S(=O)(=O)N(CC(C)C)C(CCSCc2ccc(OCc3ccccc3)cc2)C(=O)NO)cc1 (centres undefined) |
| 1.1 nM | 0.2 nM | 39 nM | 0.4 nM | 0.4 nM | COc1ccc(S(=O)(=O)N(CC(=O)NC(c2ccccn2)c2ccccn2)C(CCSCc2ccccc2)C(=O)NO)cc1 (centres undefined) |
| 2.2 nM | 0.2 nM | – | 1.2 nM | 1.1 nM | COc1ccc(S(=O)(=O)N(CC(=O)NCc2cccnc2)C(CCSCc2ccccc2)C(=O)NO)cc1 (centres undefined) |
| – | 1.88 nM | – | 8.82 nM | – | COc1ccc(S(=O)(=O)N(CC(=O)NC(C2CCCCC2)C2CCCCC2)C(CCSCc2ccccc2)C(=O)NO)cc1 (centres undefined) |
| – | 0.01 nM | – | 0.3 nM | – | COc1ccc(S(=O)(=O)N(CC(=O)NCC2CCCCC2)C(CCSCc2ccccc2)C(=O)NO)cc1 (centres undefined) |
| 4.7 nM | 0.6 nM | 36 nM | 1.6 nM | 2.3 nM | COc1ccc(S(=O)(=O)N(CC(=O)NCc2cc(OC)cc(OC)c2)C(CCSCc2ccccc2)C(=O)NO)cc1 (centres undefined) |
| 3.7 nM | 0.5 nM | – | 2.3 nM | 4.5 nM | COc1ccc(S(=O)(=O)N(CC(=O)NC(c2ccccc2)c2ccccc2)C(CCSCc2ccccc2)C(=O)NO)cc1 (centres undefined) |
| 2.5 nM | 0.3 nM | 49 nM | 1.2 nM | 1.6 nM | COc1ccc(S(=O)(=O)N(CC(=O)NCc2c(OC)cc(OC)cc2OC)C(CCSCc2ccccc2)C(=O)NO)cc1 (centres undefined) |

The next lines start with the compound.

| SMILES | IC50 (Stromelysin-1) | IC50 [1] | IC50 (Interstitial collagenase) | IC50 [2] | IC50 (Collagenase 3) |
| --- | --- | --- | --- | --- | --- |
| COc1ccc(S(=O)(=O)N(CC(C)C)C(CCSCc2c(F)c(F)c(F)c(F)c2F)C(=O)NO)cc1 (centres undefined) | 705 nM | 149 nM | – | 1810 nM | 407 nM |
| COc1ccc(S(=O)(=O)N(CC(C)C)C(CCSCc2ccc(-c3ccccc3)cc2)C(=O)NO)cc1 (centres undefined) | 20 nM | 0.2 nM | – | 30 nM | – |
| COc1ccc(S(=O)(=O)N(CC(=O)NCc2ccccc2)C(CCSCc2ccccc2)C(=O)NO)cc1 (centres undefined) | 1.6 nM | 0.2 nM | 51 nM | 0.7 nM | 0.5 nM |
| COc1ccc(S(=O)(=O)N(CC(C)C)C(CCS(=O)(=O)Cc2ccccc2)C(=O)NO)cc1 (centres undefined) | 10.3 nM | 0.9 nM | 396 nM | 4.22 nM | 11.8 nM |
| CC(C)CN(C(CCSCc1ccccc1)C(=O)NO)S(=O)(=O)c1ccc(Oc2ccccc2)cc1 (centres undefined) | 4.2 nM | 0.5 nM | – | 1.6 nM | 3.2 nM |
| CCC(C(=O)NO)N(CC(C)C)S(=O)(=O)c1ccc(OC)cc1 (centres undefined) | 45 nM | 7 nM | 384 nM | 53 nM | 96 nM |
| COc1ccc(S(=O)(=O)N(CC(C)C)C(CCSCc2cccc(OC)c2)C(=O)NO)cc1 (centres undefined) | 5.7 nM | 3.2 nM | 297 nM | 3.78 nM | 5.3 nM |
| COc1ccc(S(=O)(=O)N(CC(=O)N2CCOCC2)C(CCSCc2ccccc2)C(=O)NO)cc1 (centres undefined) | 195 nM | 29 nM | 532 nM | 16 nM | 23 nM |
| COc1ccc(S(=O)(=O)N(CC(C)C)C(CCSCc2cccnc2)C(=O)NO)cc1 (centres undefined) | 6.2 nM | 3 nM | 126 nM | 6.3 nM | 16.2 nM |
| CC(C)CN(C(CCSCc1ccccc1)C(=O)NO)S(=O)(=O)c1ccc(Br)cc1 (centres undefined) | 15.1 nM | 4.3 nM | 164 nM | 16 nM | 14 nM |
| CC(C)CN(C(CCSCc1ccccc1)C(=O)NO)S(=O)(=O)c1ccc(-c2ccccc2)cc1 (centres undefined) | 90 nM | 2.5 nM | – | 4.1 nM | 3.8 nM |
| COc1ccc(S(=O)(=O)N(CC(C)C)C(CCSCc2ccsc2)C(=O)NO)cc1 (centres undefined) | 5.4 nM | 1 nM | 188 nM | 3.2 nM | 5.1 nM |
